Data from the RNAGym collection of RNA variant scans (doi:10.1038/nmeth.2970).

B1: NELF-E aptamer (parent)
chain: CCCAACGACUGCCGAGCGAGAUUACGCUUGAGCGCCCCACUGAGGAUGCCCACGGGCGAUUGGGGCACGG

Variants of: B1
Assay: HiTS-RAP
Details: with NELF-E (Drosophila)
Outline: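 Aptamer DNA templates bearing a T7 promoter and a ter site were sequenced on an Illumina GAIIx flowcell. T7 RNA polymerase then transcribed them in situ, and GST-Tus halted transcription over 30 minutes at 37°C. After a 30-minute room-temperature equilibration with NELF-E-mOrange at 0.064 to 1000 nM in HEPES binding buffer, clusters were imaged, using only the first binding curve. Intensities normalised to sequencing intensity were averaged per sequence and fitted with weighted Hill fits to give Kd, retaining only fits whose variance stayed under 1,000,000.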

Row | Variant | Kd [nM]
1 | CCCAACGACCGCGGAGCGAGAUUACGCUUGAGCGCCCCACUGAGGAUGCCCACGGGCGAUUGGGGCACGG | 5.55
2 | CCCAACUUCUGCCGAGCGAGAUUACGCUUGAGCGCCCCACUGAGGAUGCCCACGGGCGAUUGGGGCACGG | 6.38
3 | CCCGACGACUGCCGAGCGAGAUUAUGCUUGAGCGCCCCACUGAGGAUGCCCACGGGCGAUUGGGGCACGG | 6.15
4 | CCCAACGACUGUCGAUCGAGAUUACGCUUGAGCGCCCCACUGAGGAUGCCCACGGGCGAUUGGGGCACGG | 5.76
5 | CCCAACGACUUCCGAGCGAGAUUACGCUUGAGCGCCCCACUGAGGAUGCCCACGGGCGAUUGGGGCACGG | 5.7
6 | CCCAACGACUGCCGAGCGAGAUGACGCUUGAGCGCCCCACUGAGGAUGCCCACGGGCGAAUGGGGCACGG | 12.9
7 | CCCAACGACGGCCGAGCGAGAUUACGCUUGAGCGCCCCACUGAGGAUGCCCACGGGCGAUUGCGGCACGG | 43
8 | CCCACCGACGGCCGAGCGAGAUUACGCUUGAGCGCCCCACUGAGGAUGCCCACGGGCGAUUGGGGCACGG | 6.68
9 | CCCAACGACUGCCGAGCGAGAUUACGCUGGAGCGCCCCACUGAGGAUGCCCACGGACGAUUGGGGCACGG | 5.64
10 | CCCAACGAGUGCCGAGCGAGAUUACGCUUGAGCGCCCCACUGAGGAUGCCCACGGGCGAUUGGAGCACGG | 8.13
11 | CCCAAGGACUGCCGAGCGAGAUCACGCUUGAGCGCCCCACUGAGGAUGCCCACGGGCGAUUGGGGCACGG | 4.4
12 | CCCAACGACUGCCAAACGAGAUUACGCUUGAGCGCCCCACUGAGGAUGCCCACGGGCGAUUGGGGCACGG | 6.86
13 | CCCAACGACUGCCGAGCGAGAUUACGCUUGAGGGCCCCACUGAGGAUGCCCACGGGCGAUUGGGGCACGG | 5.4
14 | CCCAACGACUGCCGAGCAAGAUGACGCUUGAGCGCCCCACUGAGGAUGCCCACGGGCGAUUGGGGCACGG | 4.95
15 | CCCAACGACUGCCGAGCUAGAUGACGCUUGAGCGCCCCACUGAGGAUGCCCACGGGCGAUUGGGGCACGG | 6.43
16 | CCCAACGACUGCCGAUUGAGAUUACGCUUGAGCGCCCCACUGAGGAUGCCCACGGGCGAUUGGGGCACGG | 6.11
17 | CCCAACGACUGCCGAGCGAGAUUACGCCUGAGCGCCCCACUGAGGAUGCCCACGGGCGGUUGGGGCACGG | 113
18 | CCCGACGACUGCCGAGCGAGAUUACGUUUGAGCGCCCCACUGAGGAUGCCCACGGGCGAUUGGGGCACGG | 4.47
19 | CCCAACGACUGCCGAGCGAGAGUACGCUUGAGCGGCCCACUGAGGAUGCCCACGGGCGAUUGGGGCACGG | 6.38
20 | CCCAACGACGGCCGAGCGAGAUUAAGCUUGAGCGCCCCACUGAGGAUGCCCACGGGCGAUUGGGGCACGG | 4.07

Row | Variant | Kd [nM]
21 | CCCAACGACUUCCGUGCGAGAUUACGCUUGAGCGCCCCACUGAGGAUGCCCACGGGCGAUUGGGGCACGG | 7.47
22 | CCCAUCGACUGCCGAGCGAGAUUACGCUUGAGCGCCCCGCUGAGGAUGCCCACGGGCGAUUGGGGCACGG | 8.51
23 | CCCAACUACUGUCGAGCGAGAUUACGCUUGAGCGCCCCACUGAGGAUGCCCACGGGCGAUUGGGGCACGG | 5.94
24 | CCCAACUACUGGCGAGCGAGAUUACGCUUGAGCGCCCCACUGAGGAUGCCCACGGGCGAUUGGGGCACGG | 6.89
25 | CCCAACGACUGCCGAGCGAGAUUACGCUGGAGCGCCCCACUGAGGAUGCCCACGGGCGAUUGUGGCACGG | 12.4
26 | CCCAAGGACUGCCGAGCGAGAUUACGCUUGAGCGCCCCACUGAGGAUGCCCACGGGCGAUUGGGGCACGG | 4.75
27 | CCCAUCGACUGCCGAGCGAGAUUACGCCUGAGCGCCCCACUGAGGAUGCCCACGGGCGAUUGGGGCACGG | 7.9
28 | CCCAACUACUGCCGAGCGAGAUUACGCUUGAGCGCCCCACUGAUGAUGCCCACGGGCGAUUGGGGCACGG | 16.7
29 | CCCAACGACUACCUAGCGAGAUUACGCUUGAGCGCCCCACUGAGGAUGCCCACGGGCGAUUGGGGCACGG | 6.48
30 | CCCAAUGACUGCCGAGCGAGAUGACGCUUGAGCGCCCCACUGAGGAUGCCCACGGGCGAUUGGGGCACGG | 6.14
31 | CCCAACGACUGCCGAGCGAGAUUACGCUUGAGCGCCCCACGGAGGAUGCCCACGGGCGAUUGGGGCGCGG | 6.35
32 | CCCAACGACUGCCGAGCAGGAUUACGCUUGAGCGCCCCACUGAGGAUGCCCACGGGCGAUUGGGGCACGG | 5.36
33 | CCCAACGACUGUCGAGGGAGAUUACGCUUGAGCGCCCCACUGAGGAUGCCCACGGGCGAUUGGGGCACGG | 6.2
34 | CCCAUCGACUGCCGAGCGAGAUUACGCUUGAGCGCCCCACUGAGGAUGCUCACGGGCGAUUGGGGCACGG | 15
35 | CCCAACGACGGCCGAGCGAGAUUACGCUUGAGCGCCCCACUGUGGAUGCCCACGGGCGAUUGGGGCACGG | 75.2
36 | CCCAACGACUUCCGAGCGAGAUUACGCUUGAGCGCCCCACUGAGGAUGCCCACGGGCGUUUGGGGCACGG | 48.9
37 | CCCAACGACGGCCGAGCGAGAUUACGCUUGAGCGCACCACUGAGGAUGCCCACGGGCGAUUGGGGCACGG | 9.48
38 | CCCAAGGACUGCCGAGCGAGAUUACGCUUGAGCGCCCCACUGAGGAUGCUCACGGGCGAUUGGGGCACGG | 16.1
39 | CCCGAGGACUGCCGAGCGAGAUUACGCUUGAGCGCCCCACUGAGGAUGCCCACGGGCGAUUGGGGCACGG | 5.28
